Screening data (PubChem BioAssay)
CHO parental Ca = counter-screen for OX1R antagonists: effect in parental CHO cells; parental CHO-K1, ATP-induced calcium, Fluo-8 fluorescence; inhibition, % at 5.6 µM; 0.63% of 330,000 active; AID 463079;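 active = inhibition above that plate's mean sample inhibition plus 3 SD, cut at about 26% in these data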;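 note: 0% = ATP-challenged DMSO wells and 100% = DMSO wells without ATP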
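Test system: parental CHO cells; detection: calcium-sensitive Fluo-8 fluorescence; evaluation: percent inhibition of calcium signal; also added: ATP as calcium-mobilizing challenge; repeats: one well per compound; control set: ATP-challenged DMSO wells low, unchallenged DMSO wells high; compound: single nominal dose of 5.6 µM per compound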
GPR7 antag = blocks human GPR7 receptor signaling; P48145; GPR7-expressing cells, fluorescence antagonist assay; inhibition, % at 4.4 µM; 1.1% of 290,000 active; AID 1861; in the data active = inhibition above about 16%, passing the limit was not always enough;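 note: cells stimulated with the agonist NPW; 0% = agonist with vehicle and 100% = vehicle without agonist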
Target sequence (P48145 whole entry, looked up): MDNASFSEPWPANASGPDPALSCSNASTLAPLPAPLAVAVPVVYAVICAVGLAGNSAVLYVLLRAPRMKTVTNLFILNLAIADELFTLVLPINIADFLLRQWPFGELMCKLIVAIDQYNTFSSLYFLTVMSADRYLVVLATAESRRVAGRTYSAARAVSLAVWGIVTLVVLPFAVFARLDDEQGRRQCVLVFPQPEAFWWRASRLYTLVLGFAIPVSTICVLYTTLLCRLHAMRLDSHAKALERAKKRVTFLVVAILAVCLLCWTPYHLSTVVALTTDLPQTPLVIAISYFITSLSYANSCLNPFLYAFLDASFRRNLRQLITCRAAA
TAAR1 antagonist = human TAAR1 antagonism; 1.5% of 360,000 active; inhibition, % at 3 µM; AID 624466; CHO RD-HGA16 TAAR1, Fluo-8 calcium fluorescence, antagonist; Q96RJ0;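 active = inhibition above a per-plate cutoff, the mean inhibition of test compounds on that plate plus 3 SD, cut at about 49% in these data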;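 note: 0% = DMSO plus EC80 beta-PEA response and 100% = DMSO alone without agonist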
Target sequence (Q96RJ0 whole entry, looked up): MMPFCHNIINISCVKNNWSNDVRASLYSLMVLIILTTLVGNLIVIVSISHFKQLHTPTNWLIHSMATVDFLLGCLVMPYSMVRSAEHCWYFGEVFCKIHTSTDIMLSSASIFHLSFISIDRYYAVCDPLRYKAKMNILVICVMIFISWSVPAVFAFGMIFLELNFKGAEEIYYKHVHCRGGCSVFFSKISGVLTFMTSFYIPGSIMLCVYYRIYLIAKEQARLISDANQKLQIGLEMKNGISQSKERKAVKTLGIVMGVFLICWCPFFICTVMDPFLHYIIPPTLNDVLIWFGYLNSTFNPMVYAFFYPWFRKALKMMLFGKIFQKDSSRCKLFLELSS
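System: RD-HGA16 CHO cells with stable hTAAR1 and Gα16 | Probe or stimulus: EC80 β-phenethylamine stimulus | Dosing: 3 µM, single point | Times: Dye loading 75 min at 37 °C, then 30 min room temperature | Measured by: Fluo-8 calcium-sensitive fluorescence | Read-out basis: % inhibition of agonist calcium response | Replicates: n of 1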
OX1R antag-1 = antagonists of human orexin 1 receptor (OX1R) | O43613 | OX1R-expressing cells, FRET antagonist read-out | inhibition, % at 6.6 µM | 1.8% of 330,000 active | AID 485270; in the data active = inhibition mostly above about 38%, no sharp cut-off; inactive = mostly below about 40%;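 note: 0% = agonist challenge alone and 100% = reference antagonist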
OX1R antag-2 = blocks the human orexin 1 receptor; CHO/OX1R cells, Fluo-8 calcium fluorescence, orexin A; O43613; inhibition, % at 5 µM; 0.43% of 330,000 active;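 active = inhibition above its plate's threshold, mean inhibition of all tested compounds on the plate plus 3 SD, cut at about 37% in these data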;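 note: 0% = orexin A challenge wells and 100% = SB-334867-A antagonist wells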
TAAR1 agonist = human TAAR1 agonism | activation, % at 3 µM | 0.99% of 360,000 active | AID 624467 | CHO RD-HGA16 TAAR1, Fluo-8 calcium fluorescence; vehicle wells 0%, saturating PEA agonist 100%;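 active = activation above the mean activation of all test compounds in the run plus 3 SD, cut at about 38% in these data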
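Assay system: CHO-derived RD-HGA16 cells with stable Gα16 and human TAAR1; timing: 17-24 h seeding, 75 min 37 °C dye, 30 min RT; read-out: % activation from peak over basal fluorescence ratio, DMSO-to-PEA scaled; measured by: kinetic Fluo-8 calcium fluorescence; benchmarks: low control DMSO, high control PEA (EC100); doses: 3 µM single concentration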
OX1R HTRF conf = confirmation of human orexin 1 receptor antagonists, HTRF format; AID 492964; inhibition, % at 6.6 µM; shares compounds with OX1R antag-1; OX1R-expressing cells, HTRF antagonist assay; 49% of 1,800 active; in the data active = inhibition above about 55%;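 note: CHO cells expressing OX1R stimulated with orexin A at about EC80; 0% = agonist challenge alone and 100% = reference antagonist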
CHO-K1 HTRF cnt = counter-screen for OX1R antagonists: effect in parental CHO-K1 cells; 48% of 1,800 active; HTRF counterscreen; shares compounds with OX1R antag-1; AID 493232; inhibition, % at 6.6 µM; in the data active = inhibition above about 17%;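 note: 0% = agonist challenge with vehicle and 100% = vehicle alone without agonist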
* = called active by the depositor; nt = no result given; + = active, no number. Shown are actives, neighbours in structure and some others; about 4.6% of the full set was active somewhere.

SMILES | CHO parental Ca | GPR7 antag | TAAR1 antagonist | OX1R antag-1 | OX1R antag-2 | TAAR1 agonist | OX1R HTRF conf | CHO-K1 HTRF cnt
COc1ccc(CNc2nc(SCC(=O)NCc3ccco3)nc3ccccc23)cc1 | -2 | -1 | -16 | 79* | 7 | 3 | 24 | 1
CCN1C(=O)/C(=C/c2cc(C)n(C)c2C)SC1=Nc1ccc(OC)cc1 | -21 | 1 | 2 | 127* | -46 | 8 | 26 | 16
O=C(COc1ccc2ccccc2c1)Nc1cccc2cccnc12 | -23 | 7 | 25 | 81* | 27 | 13 | 45 | -1
O=C(Nc1ccccc1)c1cccc(N2C(=O)C3C4C=CC(C5CC45)C3C2=O)c1 (centres undefined) | -30 | -10 | 24 | 7 | -22 | 8 | nt | nt
COc1ccc(CCNC(=O)C2CC(c3ccccc3F)=NO2)cc1 (centres undefined) | -14 | nt | 0 | 14 | -7 | 12 | nt | nt
Nc1[nH]c(C(=O)c2ccccc2)c(-c2ccc(Cl)cc2)c1C(=O)c1c[nH]c2ccccc12 | nt | nt | -6 | nt | nt | 0 | nt | nt
O=C(Nc1ccc2oc(-c3ccccc3)nc2c1)c1cccs1 | -14 | -16 | 14 | 82* | 17 | 10 | 48 | 7
O=C(Nc1ccc2oc(-c3ccccc3)nc2c1)c1ccncc1 | -2 | 7 | 1 | 18 | -9 | 10 | nt | nt
c1ccc(-c2cnn3nnnc3n2)cc1 | -8 | -3 | 10 | + | -2 | 17 | 71* | 115*
Cc1ccc2ncc(NC(=O)c3ccc(F)cc3)c(=O)n2c1 | -1 | -2 | -7 | 91* | -19 | 18 | 29 | 33*
O=C(Nc1ccc2nc(-c3ccccc3)oc2c1)c1ccco1 | -2 | -11 | 12 | 94* | 12 | 9 | 85* | 12
O=c1[nH]cnc2nc(-c3ccccc3)c(-c3ccccc3)nc12 | -16 | 7 | 3 | 129* | -5 | 2 | 34 | 23*
C#CCCOC(=O)N1C2=NC(C(=O)OC)=C(C(=O)OC)[C@@H]3Nc4ccccc4[C@]23C[C@H]1C(=O)OC | -14 | nt | 10 | 20 | -28 | 0 | nt | nt
CN1CCN(Cc2c(O)ccc3occ(C(=O)c4ccccc4)c23)CC1 | -19 | -2 | 2 | 25 | -30 | 5 | nt | nt
c1ccc2c(c1)ncn2CCCOc1ccc2c(c1)CCC2 | 15 | -3 | 17 | 21 | -16 | 14 | nt | nt
Cc1cc(=O)n(C)c(=O)n1CCCCOc1ccc([N+](=O)[O-])cc1 | 0 | 13 | 12 | 104* | 8 | 3 | 25 | 16
C#CCn1cc(C=C2C(=O)c3ccccc3C2=O)c2ccccc21 | nt | 8 | 6 | nt | nt | 1 | nt | nt
COC(=O)C[C@@H]1OC[C@H](C(C)C)N1S(=O)(=O)c1ccc(C)cc1 | nt | nt | -22 | nt | nt | -1 | nt | nt
O=C(NC(=S)Nc1nc(-c2ccccc2)cs1)c1ccco1 | -7 | -3 | 41 | 79* | -10 | 6 | 63* | 7
O=c1c[n+]([O-])c2ccccc2n1OCc1ccccn1 | 6 | -6 | -2 | 129* | -8 | 5 | 40 | 55*
COc1ccc(C(=O)OCC(=O)Nc2c(C)n(C)n(-c3ccccc3)c2=O)cc1 | -11 | nt | -20 | 2 | -6 | 0 | nt | nt
COc1ccc(CNC(=O)c2noc(C)c2[N+](=O)[O-])cc1 | -10 | -8 | -12 | 11 | -13 | 0 | nt | nt
Cc1c(CN2CCC(n3nccc3NC(=O)C3CCOC3)CC2)[nH]c2ccccc12 (centres undefined) | nt | -10 | -14 | nt | nt | 3 | nt | nt
Cc1nc2ccc(NC(=O)c3ccc(Cl)c(NC(=O)c4cccs4)c3)cc2s1 | -12 | 1 | 10 | 81* | -16 | 11 | 38 | 8
CC(=O)N(c1nc2ccccc2s1)N1C(=O)c2ccccc2C1=O | nt | nt | -39 | nt | nt | 1 | nt | nt
SMILES | CHO parental Ca | GPR7 antag | TAAR1 antagonist | OX1R antag-1 | OX1R antag-2 | TAAR1 agonist | OX1R HTRF conf | CHO-K1 HTRF cnt
COC(=O)c1c(NC(=O)c2ccccc2)sc(C(N)=O)c1C | -1 | -6 | -3 | 95* | -2 | 1 | 32 | -1
CN(C)c1ccc(/C=c2\sc3n(c2=O)CCCN=3)cc1 | -11 | -4 | 3 | 116* | -13 | 18 | 36 | 31*
Cc1ncc(CO)c2cc(C(N)=O)c(=Nc3ccccc3)oc12 | -13 | 6 | 2 | 150* | -19 | 9 | 31 | 42*
O=C(N/N=C/c1ccc2cccc(OCc3ccccc3)c2n1)c1ccc(Cl)cc1 | -15 | -11 | 19 | 79* | -2 | 10 | 37 | -2
O=C(NNc1c2ccccc2nc2ccccc12)c1ccc(O)cc1O | -11 | -1 | 61* | 102* | 0 | 15 | 84* | 20*
Cc1cc(C(=O)Nc2cccc3cccnc23)ccc1[N+](=O)[O-] | -28 | 6 | -3 | 80* | 11 | 16 | 56* | 9
CCOc1ccc(N=Nc2c(=O)[nH]n3c(C)cc(C)nc23)cc1 | -2 | -9 | -1 | 149* | -9 | -1 | 64* | 74*
O=C(Cc1ccc(Br)cc1)Nc1ccc(Cl)cc1 | 1 | -22 | 28 | 41 | -19 | 3 | nt | nt
COC(=O)c1cc(C(=O)OCC(=O)NC2CCS(=O)(=O)C2)cc([N+](=O)[O-])c1 (centres undefined) | -12 | -1 | -21 | 84* | -14 | 1 | 43 | 47*
COC(=O)C1=C(C)N(C)C(=NCc2ccccc2)NC1c1ccccc1 (centres undefined) | nt | nt | -3 | nt | nt | 0 | nt | nt
O=C1c2cccc3c(N4CCCCC4)ccc(c23)C(=O)N1c1ccc(Cl)cn1 | nt | -3 | nt | nt | nt | nt | nt | nt
O=C1C(Cl)=C(NCCCN2CCOCC2)C(=O)c2ccccc21 | nt | nt | -4 | nt | nt | 2 | nt | nt
Cc1[nH]c2ccccc2c1/C=C/c1nc2ccccc2c(=O)[nH]1 | 3 | -6 | -4 | 87* | -25 | 4 | 75* | 12
COc1cccc(/C=C2\Oc3ccc(O)cc3C2=O)c1O | -7 | 8 | -27 | 95* | 25 | 3 | 93* | 16
CCCCS(=O)(=O)N1CCN(C(=O)C(=O)c2cccc(C(F)(F)F)c2)CC1 | nt | nt | -27 | nt | nt | 1 | nt | nt
